Measurements from ChEMBL document CHEMBL3808334, “Synthesis and in vitro evaluation of novel triazine analogues as anticancer agents and their interaction studies with bovine serum albumin” (Eur J Med Chem, 2016).

Experiments:
Type in all cases: functional
[1] = Growth inhibition of human DU145 cells assessed as cell growth at 10^-4 M incubated for 48 hrs by sulforhodamine B assay; conditions: DU-145, 48 h, read-out: Activity
Method in brief: (§1)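 Cells seeded at 5,000–40,000/well according to doubling time and preincubated 24 h at 37 °C, 5% CO2. Time-zero plates were TCA-fixed. DMSO concentrate was diluted in medium with 50 µg/ml gentamicin to give five concentrations (10-fold or ½ log steps), then exposed 48 h. Cells were TCA-fixed, stained with 0.4% SRB and read at 515 nm. Percent growth was taken against time-zero and control; GI50, TGI and LC50 derived.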

[2] = tested on: NCI-H522; experiment: Growth inhibition of human NCI-H522 cells incubated for 48 hrs by sulforhodamine B assay; conditions: NCI-H522, 48 h
Method in brief: (§2)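 Cells were plated at 5,000–40,000 per well according to doubling time and preincubated 24 h at 37 °C in 5% CO2; time-zero plates were then TCA-fixed. Five concentrations (10-fold or ½-log dilutions, DMSO stock) were incubated 48 h. Cells were TCA-fixed, stained with 0.4% SRB and read at 515 nm. GI50 was taken where [(Ti−Tz)/(C−Tz)]×100 = 50.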

[3] = Growth inhibition of human HCC2998 cells incubated for 48 hrs by sulforhodamine B assay; conditions: HCC 2998, 48 h; method in brief: as §1
[4] = Growth inhibition of human SNB75 cells incubated for 48 hrs by sulforhodamine B assay; conditions: SNB-75, 48 h; method in brief: as §2
[5] = tested on: M14; experiment: Growth inhibition of human M14 cells incubated for 48 hrs by sulforhodamine B assay; conditions: M14, 48 h; method in brief: as §2
[6] = Growth inhibition of human HCT15 cells assessed as cell growth at 10^-7 M incubated for 48 hrs by sulforhodamine B assay; conditions: HCT-15, 48 h, read-out: Activity; method in brief: as §1
[7] = Growth inhibition of human TK10 cells assessed as cell growth at 10^-5 M incubated for 48 hrs by sulforhodamine B assay; conditions: TK-10, 48 h, read-out: Activity
[8] = Growth inhibition of human HCC2998 cells assessed as cell growth at 10^-4 M incubated for 48 hrs by sulforhodamine B assay; conditions: HCC 2998, 48 h, read-out: Activity
[9] = Growth inhibition of human SF539 cells assessed as cell growth at 10^-7 M incubated for 48 hrs by sulforhodamine B assay; conditions: SF-539, 48 h, read-out: Activity
[10] = tested on: SK-MEL-28; experiment: Growth inhibition of human SK-MEL-28 cells assessed as cell growth at 10^-7 M incubated for 48 hrs by sulforhodamine B assay; conditions: SK-MEL-28, 48 h, read-out: Activity
[11] = Growth inhibition of human SNB75 cells assessed as cell growth at 10^-4 M incubated for 48 hrs by sulforhodamine B assay; conditions: SNB-75, 48 h, read-out: Activity
[12] = Growth inhibition of human UACC62 cells assessed as cell growth at 10^-4 M incubated for 48 hrs by sulforhodamine B assay; conditions: UACC-62, 48 h, read-out: Activity
[13] = Growth inhibition of human OVCAR3 cells assessed as cell growth at 10^-4 M incubated for 48 hrs by sulforhodamine B assay; conditions: OVCAR-3, 48 h, read-out: Activity
[14] = Growth inhibition of human OVCAR3 cells assessed as cell growth at 10^-7 M incubated for 48 hrs by sulforhodamine B assay; conditions: OVCAR-3, 48 h, read-out: Activity
[15] = Growth inhibition of human IGROV1 cells assessed as cell growth at 10 uM incubated for 48 hrs by sulforhodamine B assay; conditions: IGROV-1, 48 h, read-out: Activity
[16] = Growth inhibition of human OVCAR3 cells assessed as cell growth at 10 uM incubated for 48 hrs by sulforhodamine B assay; conditions: OVCAR-3, 48 h, read-out: Activity
[17] = tested on: EKVX; experiment: Growth inhibition of human EKVX cells assessed as cell growth at 10^-8 M incubated for 48 hrs by sulforhodamine B assay; conditions: read-out: Activity; method in brief: as §1
[18] = Growth inhibition of human HOP62 cells assessed as cell growth at 10^-8 M incubated for 48 hrs by sulforhodamine B assay; conditions: HOP-62, 48 h, read-out: Activity
[19] = Growth inhibition of human PC3 cells assessed as cell growth at 10^-7 M incubated for 48 hrs by sulforhodamine B assay; conditions: PC-3, 48 h, read-out: Activity
[20] = tested on: NCI-H226; experiment: Growth inhibition of human NCI-H226 cells assessed as cell growth at 10^-6 M incubated for 48 hrs by sulforhodamine B assay; conditions: NCI-H226, 48 h, read-out: Activity
[21] = tested on: KM12; experiment: Growth inhibition of human KM12 cells assessed as cell growth at 10^-8 M incubated for 48 hrs by sulforhodamine B assay; conditions: KM12, 48 h, read-out: Activity
[22] = tested on: Malme-3M; experiment: Growth inhibition of human MALME-3M cells assessed as cell growth at 10^-8 M incubated for 48 hrs by sulforhodamine B assay; conditions: read-out: Activity
[23] = tested on: SK-MEL-28; experiment: Growth inhibition of human SK-MEL-28 cells assessed as cell growth at 10^-6 M incubated for 48 hrs by sulforhodamine B assay; conditions: SK-MEL-28, 48 h, read-out: Activity
[24] = Growth inhibition of human OVCAR5 cells assessed as cell growth at 10^-6 M incubated for 48 hrs by sulforhodamine B assay; conditions: OVCAR-5, 48 h, read-out: Activity
[25] = tested on: SN12C; experiment: Growth inhibition of human SN12C cells assessed as cell growth at 10^-6 M incubated for 48 hrs by sulforhodamine B assay; conditions: read-out: Activity
[26] = Growth inhibition of human PC3 cells assessed as cell growth at 10^-6 M incubated for 48 hrs by sulforhodamine B assay; conditions: PC-3, 48 h, read-out: Activity
[27] = Growth inhibition of human COLO205 cells assessed as cell growth at 10^-5 M incubated for 48 hrs by sulforhodamine B assay; conditions: COLO 205, 48 h, read-out: Activity; method in brief: as §1
[28] = tested on: T47D; experiment: Growth inhibition of human T47D cells incubated for 48 hrs by sulforhodamine B assay; method in brief: as §2
[29] = tested on: MDA-MB-468; experiment: Growth inhibition of human MDA-MB-468 cells incubated for 48 hrs by sulforhodamine B assay; conditions: MDA-MB-468, 48 h; method in brief: as §2
[30] = read-out: LC50 (the source's name)
[31] = read-out: pLC50 (the source's name) (converted)

Compound `Fc1ccc(-c2nc(Nc3ccc(-c4nc5ccccc5[nH]4)cc3)nc(N3CCOCC3)n2)cc1` has a growth at 100 µM [1] of 8%, a GI50 ([2]; read-out: GI50) of 2360 nM and a CC50 [2, 30] of over 100 µM. For the same compound, the TGI ([2]; read-out: TGI) was 5.85 µM, the GI50 ([2]; read-out: pGI50 (converted)) was 2340 nM and the CC50 [2, 31] was over 100 µM. The TGI ([2]; read-out: pTGI (converted)) was 5.89 µM, the GI50 ([3]; read-out: GI50) was 3.09 µM and the CC50 [3, 30] was over 100 µM. For the same compound, the TGI ([3]; read-out: TGI) was over 100 µM, the GI50 ([3]; read-out: pGI50 (converted)) was 3.09 µM and the CC50 [3, 31] was over 100 µM. The TGI ([3]; read-out: pTGI (converted)) was over 100 µM, the GI50 ([4]; read-out: GI50) was 1800 nM and the CC50 [4, 30] was over 100 µM. The TGI ([4]; read-out: TGI) was 10.5 µM, the GI50 ([4]; read-out: pGI50 (converted)) was 1820 nM and the CC50 [4, 31] was over 100 µM. For the same compound, the TGI ([4]; read-out: pTGI (converted)) was 10.5 µM, the GI50 ([5]; read-out: GI50) was 1940 nM and the CC50 [5, 30] was 8.37 µM. The TGI ([5]; read-out: TGI) was 4.03 µM, the GI50 ([5]; read-out: pGI50 (converted)) was 1950 nM and the CC50 [5, 31] was 8.32 µM. It also gave a TGI ([5]; read-out: pTGI (converted)) of 4.07 µM, a growth at 0.1 µM [6] of 98% and a growth at 10 µM [7] of -7%. For the same compound, the growth at 100 µM [8] was 2%, the growth at 0.1 µM [9] was 92% and the growth at 0.1 µM [10] was 91%. The growth at 100 µM [11] was -33%, the growth at 100 µM [12] was -45% and the growth at 100 µM [13] was -45%. For the same compound, the growth at 0.1 µM [14] was 100%, the growth at 10 µM [15] was 33.7% and the growth at 10 µM [16] was 5.15%. For the same compound, the growth at 0.01 µM [17] was 93%, the growth at 0.01 µM [18] was 98% and the growth at 0.1 µM [19] was 105%. The growth at 1 µM [20] was 113%, the growth at 0.01 µM [21] was 95% and the growth at 0.01 µM [22] was 96%. For the same compound, the growth at 1 µM [23] was 84%, the growth at 1 µM [24] was 92% and the growth at 1 µM [25] was 89%. For the same compound, the growth at 1 µM [26] was 93%, the growth at 10 µM [27] was -55% and the GI50 ([28]; read-out: GI50) was 1880 nM. It also gave a TGI ([28]; read-out: TGI) of 4.32 µM, a GI50 ([28]; read-out: pGI50 (converted)) of 1860 nM and a TGI ([28]; read-out: pTGI (converted)) of 4.37 µM. It also gave a GI50 ([29]; read-out: GI50) of 2920 nM, a CC50 [29, 30] of over 100 µM and a TGI ([29]; read-out: TGI) of 7.65 µM. The GI50 ([29]; read-out: pGI50 (converted)) was 2950 nM, the CC50 [29, 31] was over 100 µM and the TGI ([29]; read-out: pTGI (converted)) was 7.59 µM.
